Source: PMC4710169 (Biomedical chromatography : BMC, 2014)

Experiments:
Freeze–thaw stability = assay type: in vitro ADME
Procedure, shortened: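 Samples at 324 and 3240 ng/mL, run in triplicate. Each cycle was 24 h at −20°C, then unassisted thawing at room temperature, then refreezing; three cycles in total. Samples then extracted with methanol (0.04% formic acid) on ice and analysed by reversed-phase HPLC-DAD at 295 nm. Final concentration expressed as percent of initial.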

[1] = Short- and long-term stability in mouse plasma; assay type: in vitro ADME; settings: for compound remaining intact in mouse plasma: 4°C
Procedure, shortened: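 Mouse plasma spiked at 324 and 3240 ng/mL, analysed in duplicate. Short-term storage at 37°C (2, 4, 6, 8, 12, 24 h) or 4°C (4, 8, 12, 24 h); long-term storage at −80°C for 2–8 weeks. Samples then methanol-extracted and analysed by HPLC-DAD. Results given as percent of freshly prepared samples.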

[2] = Bench-top stability in mouse plasma and tissue homogenates at 25°C; assay type: in vitro ADME; settings: plasma and most tissue homogenates except for liver
[3] = Homogenization stability in mouse tissues; assay type: in vitro ADME; settings: homogenized
Procedure, shortened: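 Compound at 324 and 3240 ng/mL injected into equal weights of blank mouse tissue, kept inside the organ. Tissue homogenized in two volumes (v/w) PBS on ice, extracted at once by methanol precipitation and analysed immediately. Analysis by C18 HPLC-DAD at 295 nm. Recovery given as percent of initial concentration.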

[4] = Stock solution stability at room temperature; assay type: physicochemical; settings: room temperature (25°C), 24 h; 324 and 3240 ng/mL
Procedure, shortened: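 Stock solutions of analyte and internal standard, at 324 and 3240 ng/mL, tested fresh and after storage at 25°C. Tested at 6, 12 and 24 h after preparation, using the same extraction and C18 HPLC-DAD (295 nm) procedure.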

[5] = Nonspecific binding to container surface; assay type: physicochemical, mouse
Procedure, shortened: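 Sequential transfer test. Plasma or tissue homogenate spiked at 324 or 3240 ng/mL was poured, without a pipette, through four identical clean tubes in turn. Solution stood 5–20 min at room temperature in each donor tube for adsorption. 100 μL taken from each tube and measured by the same extraction and HPLC-DAD method.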

mouse plasma proteins = assay: Plasma protein binding by micro-ultrafiltration; assay type: in vitro ADME; settings: 37°C, 1 h
Procedure, shortened: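 Mouse plasma spiked at 324 and 3240 ng/mL and held at 37°C for 1 h; PBS used as control matrix. Micro-ultrafiltration by centrifugation at 2000g until dry. Filtrate (free, F) and unfiltered solution (total, T) each assayed in triplicate by HPLC, and filter-bound amount (X) also measured. Percent bound = [(T−F−X)/T]×100.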

[6] = test system: hepatic microsomal S9 fractions from CD2F1 mice; assay: S9 metabolism in vitro; assay type: in vitro ADME; settings: mouse S9, 60 min incubation, 37°C
Procedure, shortened: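 Hepatic S9 fraction from CD2F1 mice, containing phase I and II enzymes and cofactors, incubated with compound. Compound added as a 3240 ng/mL DMSO solution (not final concentration) into cold 100 mM Tris, pH 7.4. Duplicate portions taken at 0, 15, 30, 45 and 60 min and analysed for intact compound by HPLC, against a no-S9 control.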

[7] = assay type: in vivo, female nu/nu mice
Procedure, shortened: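 Nude mice carrying subcutaneous MIAPaCa-2 xenografts (1 × 10^7 cells, left inguinal) were dosed once with 40 mg/kg i.p. when tumours reached 100 mg, n=3 per group. Vehicle was PEG400–EtOH–saline (57.1:14.3:28.6). Retro-orbital plasma and necropsy tissues taken at 0–24 h. Urine and feces collected over 24 h in metabolic cages. Tissues homogenized in PBS, methanol-extracted and measured by HPLC-DAD.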

pancreatic cancer cells = settings: ref: our previous studies; cited from earlier work
tumor growth = settings: 40 mg/kg intraperitoneal; ref: our previous studies; cited from earlier work
[8] = female, nu/nu, mouse, plasma, intraperitoneal, 40 mg/kg

SMILES: COc1ccc2[nH]c3c(-c4cccc5ccccc45)nccc3c2c1 [SP-141, 6-methoxy-1-(naphthalen-1-yl)-9H-pyrido[3,4-b]indole]
- percentage of remaining concentration after three freeze–thaw cycles (Freeze–thaw stability; 324 ng/mL): 98.24 ± 0.69%
- percentage of remaining concentration after three freeze–thaw cycles (Freeze–thaw stability; 3240 ng/mL): 97.44 ± 1.53%
- compound remaining intact in mouse plasma ([1]; 24 h, 324 ng/mL): 95.9%
- compound remaining intact in mouse plasma ([1]; 24 h, 3240 ng/mL): 94.3%
- compound remaining in mouse plasma ([1]; 37°C, 24 h, both 324 and 3240 ng/mL): more than 77%
- compound remaining in mouse plasma ([1]; −80°C, 8 weeks, 324 ng/mL): 95.7%
- compound remaining in mouse plasma ([1]; −80°C, 8 weeks, 3240 ng/mL): 98.7%
- bench-top stability [2]: relatively stable
- recovery at 324 ng/mL ([3]; blank brain tissue): 91.3 ± 0.98%
- recovery at 3240 ng/mL ([3]; blank brain tissue): 101 ± 1.45%
- recovery at 324 ng/mL ([3]; blank heart tissue): 81.8 ± 4.47%
- recovery at 3240 ng/mL ([3]; blank heart tissue): 86.6 ± 1.39%
- recovery at 324 ng/mL ([3]; blank kidney tissue): 82.5 ± 2.6%
- recovery at 3240 ng/mL ([3]; blank kidney tissue): 87.8 ± 1.36%
- recovery at 324 ng/mL ([3]; blank liver tissue): 86.7 ± 1.36%
- recovery at 3240 ng/mL ([3]; blank liver tissue): 89.22 ± 0.77%
- recovery at 324 ng/mL ([3]; blank lung tissue): 89 ± 1.57%
- recovery at 3240 ng/mL ([3]; blank lung tissue): 93.3 ± 1.02%
- recovery at 324 ng/mL ([3]; blank muscle tissue): 97.18 ± 0.9%
- recovery at 3240 ng/mL ([3]; blank muscle tissue): 97.5 ± 1.47%
- recovery at 324 ng/mL ([3]; blank spleen tissue): 93 ± 5.2%
- recovery at 3240 ng/mL ([3]; blank spleen tissue): 99.7 ± 1.15%
- recovery at 324 ng/mL ([3]; blank tumor tissue): 99.61 ± 0.79%
- recovery at 3240 ng/mL ([3]; blank tumor tissue): 99.12 ± 0.19%
- stock solution stability [4]: unchanged
- Recovery (%) ± SD (%), nonspecific binding ([5]; Brain, 324 ng/mL): 96.29 ± 2.54%
- Recovery (%) ± SD (%), nonspecific binding ([5]; Brain, 3240 ng/mL): 100.58 ± 0.81%
- Recovery (%) ± SD (%), nonspecific binding ([5]; Heart, 324 ng/mL): 100.41 ± 0.27%
- Recovery (%) ± SD (%), nonspecific binding ([5]; Heart, 3240 ng/mL): 98.82 ± 0.38%
- Recovery (%) ± SD (%), nonspecific binding ([5]; Kidney, 324 ng/mL): 99.88 ± 3.11%
- Recovery (%) ± SD (%), nonspecific binding ([5]; Kidney, 3240 ng/mL): 97.13 ± 1.04%
- Recovery (%) ± SD (%), nonspecific binding ([5]; Liver, 324 ng/mL): 104.91 ± 6.65%
- Recovery (%) ± SD (%), nonspecific binding ([5]; Liver, 3240 ng/mL): 99.69 ± 1.38%
- Recovery (%) ± SD (%), nonspecific binding ([5]; Lungs, 324 ng/mL): 96.64 ± 2.24%
- Recovery (%) ± SD (%), nonspecific binding ([5]; Lungs, 3240 ng/mL): 99.99 ± 0.21%
- Recovery (%) ± SD (%), nonspecific binding ([5]; Muscle, 324 ng/mL): 101.12 ± 2.33%
- Recovery (%) ± SD (%), nonspecific binding ([5]; Muscle, 3240 ng/mL): 99.19 ± 1.01%
- Recovery (%) ± SD (%), nonspecific binding ([5]; Plasma, 324 ng/mL): 98.95 ± 1.49%
- Recovery (%) ± SD (%), nonspecific binding ([5]; Plasma, 3240 ng/mL): 100.49 ± 0.04%
- Recovery (%) ± SD (%), nonspecific binding ([5]; Spleen, 324 ng/mL): 99.54 ± 2.10%
- Recovery (%) ± SD (%), nonspecific binding ([5]; Spleen, 3240 ng/mL): 99.99 ± 0.22%
- Recovery (%) ± SD (%), nonspecific binding ([5]; Tumor, 324 ng/mL): 96.84 ± 2.30%
- Recovery (%) ± SD (%), nonspecific binding ([5]; Tumor, 3240 ng/mL): 99.20 ± 0.57%
- bound to proteins in mouse plasma (mouse plasma proteins; 324 ng/mL): 57.23%
- bound to proteins in mouse plasma (mouse plasma proteins; 3240 ng/mL): 62.61%
- compound metabolized by phase II components [6]: 18.8%
- order of highest overall concentrations in tissues ([7]; 40 mg/kg i.p. single dose): spleen > lungs > liver > kidney > brain > tumor > muscle > heart
- concentration in plasma ([7]; 40 mg/kg i.p. single dose, 6 h): undetectable
- detection in tumor tissue ([7]; 40 mg/kg i.p., 24 h after administration, low concentrations): could be detected
- excretion of parent compound in urine and feces ([7]; 40 mg/kg i.p., 24 h collection, data not shown): minimally excreted
- half-life in plasma ([7]; 40 mg/kg i.p., tumor-bearing nude mice): short half-life
- concentration at 10 min [7, 8]: ~3000 ng/mL
- concentration at 4 h [7, 8]: 200 ng/mL
- effective level against pancreatic cancer cells in vitro (pancreatic cancer cells): submicromolar
- effect on tumor growth in vivo (tumor growth): suppresses the tumor growth
- host toxicity in vivo (tumor growth): no significant host toxicity

SMILES: COc1ccc2c(c1)[nH]c1c(-c3ccc4ccccc4c3)nccc12 [SP-157, 7-methoxy-1-(naphthalen-2-yl)-9H-pyrido[3,4-b]indole, reference compound]
- stock solution stability [4]: unchanged
